Measurements reported in ChEMBL document CHEMBL1158012, “Sapinofuranones A and B, two new 2(3H)-dihydrofuranones produced by sphaeropsis sapinea, a common pathogen of conifers” (J Nat Prod, 1999).

What was measured:
Assay type in all cases: organism-based
Conditions in all cases: in vivo
[1] = system: Pinus radiata; assay: Phytotoxicity against Pinus radiata L assessed as yellowing of twigs at 0.1 to 0.2 mg/ml after 96 hrs
How it was run: (§1)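 Severed cypress or pine twig cuttings were placed in 3 mL of test solution at 0.1-0.2 mg/mL for 96 h, then moved to distilled water. They were kept in a growth chamber at 23 °C, 60% relative humidity and low light. Symptoms were scored over 21 days.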

[2] = system: Cupressus sempervirens; assay: Phytotoxicity against Cupressus sempervirens var. pyramidalis assessed as sapwood stain like symptoms on seedlings at 0.1 to 0.2 mg/ml after 96 hrs
How it was run: (§2)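 A 0.1 mg/mL solution was injected into the cortical tissue 25 cm from the apex of 3-year-old cypress or 2-year-old pine seedlings. Stain, needle and blight symptoms were then scored.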

[3] = system: Hesperocyparis macrocarpa; assay: Phytotoxicity against Cupressus macrocarpa var. lambertiana assessed as sapwood stain like symptoms on seedlings at 0.1 to 0.2 mg/ml after 96 hrs; how it was run: as §2
[4] = system: Pinus radiata; assay: Phytotoxicity against Pinus radiata L assessed as appearance of severe needles on seedlings at 0.1 to 0.2 mg/ml after 96 hrs; how it was run: as §2
[5] = system: Cupressus sempervirens; assay: Phytotoxicity against Cupressus sempervirens var. pyramidalis assessed as browning of twigs at 0.1 to 0.2 mg/ml after 96 hrs; how it was run: as §1
[6] = system: Pinus halepensis; assay: Phytotoxicity against Pinus halepensis L assessed as yellowing of twigs at 0.1 to 0.2 mg/ml after 96 hrs; how it was run: as §1
[7] = system: Hesperocyparis arizonica; assay: Phytotoxicity against Cupressus arizonica assessed as browning of twigs at 0.1 to 0.2 mg/ml after 96 hrs; how it was run: as §1
[8] = system: Hesperocyparis arizonica; assay: Phytotoxicity against Cupressus arizonica assessed as sapwood stain like symptoms on seedlings at 0.1 to 0.2 mg/ml after 96 hrs; how it was run: as §2
[9] = system: Hesperocyparis macrocarpa; assay: Phytotoxicity against Cupressus macrocarpa var. lambertiana assessed as browning of twigs at 0.1 to 0.2 mg/ml after 96 hrs; how it was run: as §1
[10] = system: Pinus halepensis; assay: Phytotoxicity against Pinus halepensis L assessed as appearance of severe needles on seedlings at 0.1 to 0.2 mg/ml after 96 hrs; how it was run: as §2
[11] = system: Solanum lycopersicum; assay: Phytotoxicity against Lycopersicon esculatum L var. Marmande assessed as appearance of epinasty on petioles at 0.05 to 0.1 mg/ml after 48 hrs
How it was run: (§3)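 Tomato (var. Marmande) seedlings were grown at 25 °C, 70-80% relative humidity and a 12 h photoperiod. Cuttings from 21-day-old seedlings were placed in 3 mL of solution at 0.05-0.1 mg/mL for 48 h, then moved to distilled water. Epinasty and browning were scored over 2 days.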

[12] = system: Solanum lycopersicum; assay: Phytotoxicity against Lycopersicon esculatum L var. Marmande assessed as browning of petioles and leaves at 0.05 to 0.1 mg/ml after 48 hrs; how it was run: as §3

Measured: Activity

C/C=C/C=C\[C@H](O)[C@H]1CCC(=O)O1 [SAPINOFURANONE A]
Toxic: all assays above

C/C=C/C=C\[C@@H](O)[C@H]1CCC(=O)O1 [SAPINOFURANONE B]
Toxic: all assays above
